In ChEMBL document CHEMBL4265988, “Molecular tools that block maturation of the nuclear lamin A and decelerate cancer cell migration” (Bioorg Med Chem, 2018):
Active and inactive are the calls of the source. The calls are words filed in the database; no cut-off is given here.

What was measured:
[1] = molecular target: T1, CAAX prenyl protease 1 homolog (Homo sapiens) (UniProt O75844); assay: Inhibition of ZMPSTE24 in human U2OS cells assessed as increase in intracellular accumulation of prelamin A at 10 uM after 24 hrs by Western blot analysis relative to control; format: cell-based
T1 sequence (whole entry): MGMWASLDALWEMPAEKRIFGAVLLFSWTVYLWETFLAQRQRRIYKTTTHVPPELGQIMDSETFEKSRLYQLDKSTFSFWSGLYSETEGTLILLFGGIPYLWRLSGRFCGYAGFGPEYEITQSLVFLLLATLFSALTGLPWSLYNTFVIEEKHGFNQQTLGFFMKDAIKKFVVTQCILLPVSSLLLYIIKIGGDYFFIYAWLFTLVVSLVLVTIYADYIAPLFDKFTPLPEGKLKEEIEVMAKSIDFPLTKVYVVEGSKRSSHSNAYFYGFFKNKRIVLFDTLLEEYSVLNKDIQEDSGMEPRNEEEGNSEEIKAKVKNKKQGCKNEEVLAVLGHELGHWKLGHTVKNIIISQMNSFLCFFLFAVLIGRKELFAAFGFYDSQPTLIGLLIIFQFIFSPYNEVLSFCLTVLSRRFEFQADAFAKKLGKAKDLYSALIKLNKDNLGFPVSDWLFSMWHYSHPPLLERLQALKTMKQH
Summary of the method: (§1)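 Cells treated 24 h with 10 μM compound, lysates analysed by Western blot with prelamin A-specific antibody; prelamin A band normalised to tubulin and expressed relative to untreated control (set to 1); lopinavir run in parallel as reference.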

HPAF-II [2] = assay: Downregulation of MCM6 protein expression in human HPAF2 cells at 10 uM after 48 hrs by Western blot method; format: ADME, cell-based
HPAF-II [3] = assay: Induction of p21 accumulation in human HPAF2 cells at 10 uM after 48 hrs by Western blot method; format: cell-based
KP-4 [4] = assay: Antiproliferative activity against human KP4 cells at 10 uM after 7 days by crystal violet staining-based assay; format: cell-based; details: kp-4, 168 h
Summary of the method: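 Proliferation assay in KP-4 cells, single concentration 10 μM.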

KP-4 [5] = assay: Antimigratory activity against human KP4 cells at 10 uM after 10 days by crystal violet staining-based assay; format: functional, cell-based
Summary of the method: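 Transmigration assay in KP-4 cells; test agents at single 10 μM, with lopinavir and 0.15% DMSO (vehicle) in buffer as controls.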

[6] = molecular target: T1, CAAX prenyl protease 1 homolog (Homo sapiens); assay: Inhibition of ZMPSTE24 in human HCT116 cells assessed as increase in intracellular accumulation of prenylated prelamin A at 10 uM after 24 hrs by Western blot analysis relative to control; format: cell-based; summary of the method: as §1
KP-4 [7] = assay: Downregulation of MCM6 protein expression in human KP4 cells at 10 uM after 48 hrs by Western blot method; format: ADME, cell-based; details: kp-4, 48 h
[8] = molecular target: T1, CAAX prenyl protease 1 homolog (Homo sapiens); assay: Inhibition of ZMPSTE24 in human KP4 cells assessed as increase in intracellular accumulation of prenylated prelamin A at 10 uM after 24 hrs by Western blot analysis relative to control; format: cell-based; summary of the method: as §1
[9] = molecular target: T1, CAAX prenyl protease 1 homolog (Homo sapiens); assay: Inhibition of ZMPSTE24 in human SW1990 cells assessed as increase in intracellular accumulation of prenylated prelamin A at 10 uM after 24 hrs by Western blot analysis relative to control; format: cell-based; summary of the method: as §1
[10] = molecular target: T1, CAAX prenyl protease 1 homolog (Homo sapiens); assay: Inhibition of ZMPSTE24 in human HPAF2 cells assessed as increase in intracellular accumulation of prenylated prelamin A at 10 uM after 24 hrs by Western blot analysis relative to control; format: cell-based; summary of the method: as §1
KP-4 [11] = assay: Induction of p21 accumulation in human KP4 cells at 10 uM after 48 hrs by Western blot method; format: cell-based; details: kp-4, 48 h

fold change (FC) [1] | SMILES | further results
2.8 | Cc1cccc(C)c1OCC(=O)N[C@@H](Cc1ccccc1)[C@@H](O)C[C@H](Cc1ccccc1)NC(=O)[C@@H](NC(=O)Cc1ccc(Cl)cc1)C(C)C | 
1.4 | COc1cc(C(=O)N[C@H](C(=O)N[C@@H](Cc2ccccc2)C[C@H](O)[C@H](Cc2ccccc2)NC(=O)COc2c(C)cccc2C)C(C)C)cc(C(F)(F)F)c1 | 
3.2 | Cc1cccc(C)c1OCC(=O)N[C@@H](Cc1ccccc1)[C@@H](O)C[C@H](Cc1ccccc1)NC(=O)[C@@H](NC(=O)C1CCC(=O)N1)C(C)C (some centres not stated) | 
3.4 | Cc1cc(C)cc(C(=O)N[C@H](C(=O)N[C@@H](Cc2ccccc2)C[C@H](O)[C@H](Cc2ccccc2)NC(=O)COc2c(C)cccc2C)C(C)C)c1 | 
2 | Cc1cccc(C)c1OCC(=O)N[C@@H](Cc1ccccc1)[C@@H](O)C[C@H](Cc1ccccc1)NC(=O)[C@@H](NC(=O)C1CCCCN1)C(C)C (some centres not stated) | 
 | COC(=O)[C@H](C)NC(=O)C(Cc1ccccc1)CP(=O)(O)[C@H](Cc1ccccc1)NC(=O)OCc1ccccc1 (some centres not stated) | Activity (HPAF-II [2]): Non-Toxic; Activity (HPAF-II [3]): Non-Toxic; Activity (KP-4 [4]): Non-Toxic; Activity (KP-4 [5]): Active; fold change (FC) [6]: 2.2; Activity (KP-4 [7]): Non-Toxic; fold change (FC) [8]: 3.6; fold change (FC) [9]: 7.4; fold change (FC) [10]: 2.2; Activity (KP-4 [11]): Non-Toxic
2.7 | Cc1cc(OC(F)(F)F)cc(C(=O)N[C@H](C(=O)N[C@@H](Cc2ccccc2)C[C@H](O)[C@H](Cc2ccccc2)NC(=O)COc2c(C)cccc2C)C(C)C)c1 | 
1.5 | Cc1cccc(C)c1OCC(=O)N[C@@H](Cc1ccccc1)[C@@H](O)C[C@H](Cc1ccccc1)NC(=O)[C@@H](NC(=O)c1ccc2[nH]nnc2c1)C(C)C | 
2.5 | Cc1cccc(C)c1OCC(=O)N[C@@H](Cc1ccccc1)[C@@H](O)C[C@H](Cc1ccccc1)NC(=O)[C@@H](NC(=O)c1ccc([N+](=O)[O-])o1)C(C)C | 
2.7 | COc1cc(Cl)cc(C(=O)N[C@H](C(=O)N[C@@H](Cc2ccccc2)C[C@H](O)[C@H](Cc2ccccc2)NC(=O)COc2c(C)cccc2C)C(C)C)c1 | 
3 | Cc1cccc(C)c1OCC(=O)N[C@@H](Cc1ccccc1)[C@@H](O)C[C@H](Cc1ccccc1)NC(=O)[C@@H](NC(=O)c1ccnc(Cl)c1)C(C)C | 
2.1 | Cc1cccc(C)c1OCC(=O)N[C@@H](Cc1ccccc1)[C@@H](O)C[C@H](Cc1ccccc1)NC(=O)[C@@H](NC(=O)c1cc(C(F)(F)F)cc(C(F)(F)F)c1)C(C)C | 
2.4 | Cc1cccc(C)c1OCC(=O)N[C@@H](Cc1ccccc1)[C@@H](O)C[C@H](Cc1ccccc1)NC(=O)[C@@H](NC(=O)c1cc(Cl)cc(C(F)(F)F)c1)C(C)C | 
1.7 | Cc1cccc(C)c1OCC(=O)N[C@@H](Cc1ccccc1)[C@@H](O)C[C@H](Cc1ccccc1)NC(=O)[C@@H](NC(=O)Cc1cccnc1)C(C)C | 
 | C[C@H](NC(=O)C(Cc1ccccc1)CP(=O)(O)[C@H](Cc1ccccc1)NC(=O)OCc1ccccc1)C(=O)O (some centres not stated) | inhibition [1]: inactive
3 | Cc1cccc(C)c1OCC(=O)N[C@@H](Cc1ccccc1)[C@@H](O)C[C@H](Cc1ccccc1)NC(=O)[C@@H](NC(=O)CC1CC1)C(C)C | 
1.2 to 2.1 | Cc1cccc(C)c1OCC(=O)N[C@@H](Cc1ccccc1)[C@@H](O)C[C@H](Cc1ccccc1)NC(=O)[C@H](C(C)C)N1CCCNC1=O | Activity (KP-4 [5]): inactive; fold change (FC) [6]: 1.4; fold change (FC) [8]: 2.5; fold change (FC) [9]: 4.9; fold change (FC) [10]: 2
2.1 | Cc1cccc(C)c1OCC(=O)N[C@@H](Cc1ccccc1)[C@@H](O)C[C@H](Cc1ccccc1)NC(=O)[C@@H](NC(=O)c1ccc(Br)cn1)C(C)C | 
